Compounds with a hit are over-represented: about 2.7% of the library has one in this group of screens.
Yeast lifespan up: yeast lifespan extension; actives 0.68% (n = 130,000); inhibition of the nicotinamide effect, % at 10 µM; AID 775; S. cerevisiae growth with nicotinamide, OD615; deaD strain in restrictive glucose medium;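 active = inhibition above a set limit, placed 3 SD over the median of all compounds, cut at about 26% in these data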
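Test system – modified budding yeast, DeaD strain · Compound – single dose 10 µM compound, 0.25% DMSO · Times – culture preincubation 4 h, compound exposure 48 h, both 30 °C · Detection – optical density (absorbance) at 615 nm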
SDO1 yeast rescue: sdo1-depleted yeast growth rescue. AID 817. z-score at 10 µM. S. cerevisiae sdo1-depleted JHY4D growth rescue, OD600 30 h; hits give high values; pdr5 snq2 efflux-pump mutant strain. actives 0.21% (n = 140,000);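 active = z-score above 3 at both the 24 hr and the 30 hr optical density reads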
RAM network inh: blocks the yeast RAM network; S. cerevisiae dse1pr::URA3 reporter, 5-FOA growth OD615, 2 d; analog-sensitive cbk1-as2 kinase mutant strain; inhibition, % at 50 µM; actives 1.8% (n = 190,000); AID 868;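 active = inhibition above a set limit, 3 SD over mean compound inhibition, cut at about 8.4% in these data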;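 also: inhibition rescues growth on 5-FOA so higher OD means more RAM inhibition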
BB579 growth dn: chemicals that inhibit yeast BB579 growth in restrictive medium (lifespan-shortening candidates) | actives 0.51% (n = 140,000) | inhibition, % at 10 µM | S. cerevisiae BB579 growth, OD615, 48 h;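 active = inhibition above a set limit, 3 SD over the mean compound inhibition, cut at about 44% in these data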
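Assay system: S. cerevisiae DeaD strain BB579 yeast. Medium: CSMM-D restrictive synthetic medium containing dextrose (glucose). Times: 4 h cell preincubation, 48 h compound exposure, 30 °C humidified. Signal: OD615 turbidity measurement. Benchmarks: positive control amphotericin B 10 µg/mL.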
Hits are given with their value; n = inactive; x = no result given.

SMILES | Yeast lifespan up | SDO1 yeast rescue | RAM network inh | BB579 growth dn
CCCCc1ccc(/C=C2\C(=O)ON=C2c2ccccc2)s1 | n | n | 8.8 | n
CC(C)OC(=O)c1c(NC(=O)CCC(=O)O)sc2c1CCCCC2 | n | n | 8.5 | n
Cc1cccc(C(=O)Nc2cc(OCc3cccc(F)c3)c(Cl)cc2Cl)c1 | n | n | 9.4 | n
COc1ccc(C)cc1N(C(=O)c1ccccc1F)c1nc2ccccc2s1 | n | n | n | n
NS(=O)(=O)c1ccc(CCNC(=O)CSc2nnc3ccccn23)cc1 | x | x | n | x
CCOC(=O)CNC(=S)N(Cc1ccccc1)Cc1ccccc1F | x | x | n | x
C=CCn1c(=NC(=O)c2cc(-c3cccs3)nc3ccccc23)sc2cc(S(N)(=O)=O)ccc21 | n | n | n | n
CCCC(C(=O)O)N1C(=O)/C(=C/c2cccn2C)SC1=S (stereo not drawn) | 26.9 | n | n | n
COC(=O)CSc1ccc(S(=O)(=O)N2CCOCC2)cc1[N+](=O)[O-] | n | n | n | n
Cc1ccc2occ(-c3nn[nH]n3)c(=O)c2c1 | n | n | n | n
Cn1c(=O)c2nc(-c3ccccc3)oc2c2ccccc21 | n | n | n | 78.4
Cn1c(SCC(=O)N2CCCc3ccccc32)nnc1-c1c[nH]c2ccccc12 | 43 | n | n | n
COc1cccc(/C=C/C(=C2/C(=O)N(c3ccccc3)N=C2C)c2ccccc2)c1OC | n | n | n | n
CN1CCN(NC(=S)Nc2ccc(Oc3ccccc3)cc2)CC1 | x | x | n | x
COc1cc(/C=C(\C#N)c2nc3ccccc3n2C)cc(OC)c1O | x | x | n | x
COc1cccc(C(CC(=O)Nc2cccc3ccccc23)NC(=O)c2ccccc2)c1 (stereo not drawn) | n | n | 10.1 | n
COC(=O)CSc1nnc(-c2ccco2)n1Cc1ccco1 | n | n | n | n
O=C(CN(c1ccccc1)S(=O)(=O)c1ccccc1)NCCSc1nc2ccccc2s1 | n | n | n | n
N#CCSc1nc2ccccc2c(=O)n1C1CCCCC1 | x | x | n | x
NC(=O)CSc1nc(-c2ccccc2)c(-c2ccccc2)o1 | x | n | 11.4 | n
Cn1nc(-c2ccc(C(=O)O)cc2)c2ccccc2c1=O | n | n | n | n
CSC[C@@H]1NC(=S)N(c2ccc(C)cc2)C1=O | 30.9 | n | n | n
CC(=O)C(/C=N/c1ncc(C(F)(F)F)cc1Cl)=C(\C)O | x | x | n | x
CCC(C)NC(=O)c1ccccc1NC(=O)C1COc2ccccc2O1 (stereo not drawn) | x | x | 8.8 | x
Cc1cc2ncn(/N=C/c3ccc(-c4ccccc4)o3)c2cc1C | n | n | 9.5 | n
SMILES | Yeast lifespan up | SDO1 yeast rescue | RAM network inh | BB579 growth dn
CC1CCCCC1NS(=O)(=O)c1ccc(-n2cnnn2)cc1 (stereo not drawn) | 46.3 | n | n | n
NC(=S)N/N=C/c1ccccc1OCCSc1ccc(Cl)cc1 | n | n | n | n
CN1CCN(C(=O)C2CCC(CNS(=O)(=O)c3cccc4cccnc34)CC2)CC1 (stereo not drawn) | n | n | n | n
COc1ccc(/C(CC2OC(=O)c3ccccc32)=N\NC(N)=O)cc1 (stereo not drawn) | x | x | n | x
CCCCCC(=O)N1CCN(CCN=CC2=C(O)CC(c3ccc(OC)cc3)CC2=O)CC1 (stereo not drawn) | n | n | n | n
CCc1ccc(NC(=O)c2c(Cl)nc(C)c(Cl)c2C)cc1 | n | n | n | n
COc1ccc(C)cc1NC(=O)C1CCN(C(=O)Cc2ccccc2)CC1 | x | x | n | x
Cc1ccc(NC(=O)CCC(=O)OCc2ccc(Br)cc2)cc1 | n | n | n | n
COc1cccc(C(=O)NCc2ccc3c(c2)cc(C)n3C)c1 | x | x | 10.1 | x
COc1cccc(-c2nc(CSCC(=O)N3CCc4ccccc43)c(C)o2)c1 | n | n | 8.8 | n
CC(Sc1nc(C(C)(C)C)cc(-c2ccccc2)c1C#N)C(=O)Nc1ccccc1 (stereo not drawn) | n | n | 9.2 | n
CCOc1ccc(NS(=O)(=O)c2ccc3[nH]cc(C(=O)NCC4CCCO4)c(=O)c3c2)cc1 (stereo not drawn) | n | n | 9.3 | n
Cc1ccc(N(CC(=O)NCCSc2nc3ccccc3s2)S(=O)(=O)c2ccccc2)c(C)c1 | n | n | 9.2 | n
O=C(COC(=O)C1CCCCC1)Nc1cc([N+](=O)[O-])ccc1F | x | x | n | x
Cc1noc2ncnc(Sc3ccccc3Cl)c12 | n | n | n | 60.8
CCCCCC(=O)N1CCN(CCN=CC2=C(O)CC(c3ccc(OC)c(OC)c3)CC2=O)CC1 (stereo not drawn) | 165.5 | n | n | n

Screening data: PubChem BioAssay, several laboratories
